Among the data in ChEMBL document CHEMBL4251623, “Synthesis and evaluation of 2-(3-arylureido)pyridines and 2-(3-arylureido)pyrazines as potential modulators of Aβ-induced mitochondrial dysfunction in Alzheimer's disease” (Eur J Med Chem, 2018) are Activity, viability and percent protection against Aβ1-42 toxicity values, retold here.

The species entered for the first data set is Mus musculus. Briefly: Inhibition of amyloid beta (1 to 42)-induced mPTP opening in mouse HT22 cells assessed as reduction in mitochondrial membrane potential loss by measuring green to red fluorescence ratio at 5 uM preincubated for 10 mins followed by amyloid beta (1 to 42) addition and measured every 1 hr for 3 hrs by JC1 staining based fluorescence assay relative to control.
Settings: not given
It is filed as cell-based. Also on record: scale not given: the % may be the effect or the level left. The method in brief:
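HT-22 cells (30,000/well) were seeded one day before and loaded with 7.5 µM final JC-1 in phenol red-free Opti-MEM for 1 h 15 min at 37 °C, then washed with PBS. Compound (5 µM) was added for 10 min at 37 °C, then Aβ1-42 (5 µM). Red (ex/em 530/580 nm) and green (485/530 nm) fluorescence were read hourly for 3 h. Green/red ratio was expressed versus Aβ alone (100%), as mean of duplicates.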
As to `Cc1ccc(NC(=O)Nc2ncccc2OCc2cccc(F)c2)cc1`, the Activity is 22%.
Still for that read-out and setting: under `O=C(Nc1ccc(Cl)c(Cl)c1)Nc1ncccc1OCc1ccccc1Cl` stands 36%; under `O=C(Nc1cccc(Cl)c1)Nc1ncccc1OCc1cccc(Cl)c1`, 55%.
Turning to `Cc1ccc(NC(=O)Nc2nccnc2OCc2cccc(F)c2)cc1`, the Activity amounted to 96%.
In the case of `O=C(Nc1cccc(F)c1)Nc1ncccc1OCc1cccc(Cl)c1`, the Activity amounted to 13%.
Still for that read-out and setting: then `O=C(Nc1cccc(Cl)c1)Nc1ncccc1OCc1ccc(F)cc1`, with 91%; and `O=C(Nc1ccccc1F)Nc1ncccc1OCc1cccc(Cl)c1`, with 11%.
Still for that read-out and setting: under `O=C(Nc1ccccc1)Nc1ncccc1OCc1cccc(F)c1` stands 23%.
On the same count and under the same terms, under `O=C(Nc1cccc(F)c1)Nc1ncccc1OCc1ccc(F)cc1` stands 18%; under `O=C(Nc1ccccc1)Nc1ncccc1OCc1ccccc1Cl`, 80%; under `O=C(NCc1ccccc1)Nc1ncccc1OCc1cccc(F)c1`, 9%.
In the case of `O=C(Nc1ccc(C(F)(F)F)cc1)Nc1ncccc1OCc1ccc(Cl)cc1`, the Activity is 91%.
Still for that read-out and setting: then `Cc1ccc(NC(=O)Nc2ncccc2OCc2ccccc2Cl)cc1`, with 22%; and `O=C(Nc1cccc(Cl)c1)Nc1ncccc1OCc1ccc(Cl)cc1`, with 46%; and `O=C(Nc1ccccc1F)Nc1ncccc1OCc1ccccc1Cl`, with 38%.
With `Cc1ccc(NC(=O)Nc2ncccc2OCc2ccc(Cl)cc2)cc1`, the Activity came to 44%.
Same read-out and setting: under `O=C(Nc1ccccc1F)Nc1ncccc1OCc1ccc(F)cc1` stands 27%.
Same read-out and setting: then `O=C(Nc1ccc(Cl)c(Cl)c1)Nc1ncccc1OCc1cccc(F)c1`, with 35%; and `O=C(Nc1ccccc1F)Nc1ncccc1OCc1cccc(F)c1`, with 23%; and `O=C(Nc1ccccc1F)Nc1nccnc1OCc1ccccc1`, with 123%.
Same read-out and setting: then `O=C(Nc1ccc(Cl)c(Cl)c1)Nc1ncccc1OCc1ccccc1`, with 19%; and `O=C(Nc1cccc(F)c1)Nc1ncccc1OCc1ccc(Cl)cc1`, with 15%; and `O=C(Nc1cccc(F)c1)Nc1ncccc1OCc1ccccc1Cl`, with 32%.
For `O=C(Nc1ccccc1F)Nc1ncccc1OCc1ccccc1`, the Activity amounted to 69%.
Still for that read-out and setting: under `O=C(Nc1ncccc1OCc1cccc(Cl)c1)Nc1cccc2ccccc12` stands 106%; under `O=C(Nc1ccc(C(F)(F)F)cc1)Nc1ncccc1OCc1cccc(Cl)c1`, 27%; under `O=C(Nc1cccc(Cl)c1)Nc1ncccc1OCc1ccccc1Cl`, 25%.
Same read-out and setting: then `O=C(Nc1ccc(C(F)(F)F)cc1)Nc1ncccc1OCc1cccc(F)c1`, with 23%; and `O=C(Nc1ccccc1)Nc1ncccc1OCc1cccc(Cl)c1`, with 14%; and `O=C(Nc1ccccc1F)Nc1ncccc1OCc1ccc(Cl)cc1`, with 27%.
Regarding `O=C(Nc1ccc(Cl)c(Cl)c1)Nc1nccnc1OCc1cccc(F)c1`, the Activity was 101%.
Still for that read-out and setting: under `Cc1ccc(NC(=O)Nc2ncccc2OCc2cccc(Cl)c2)cc1` stands 26%; under `O=C(Nc1ncccc1OCc1ccccc1Cl)Nc1cccc2ccccc12`, 77%.
The same measure, in the same setting: then `O=C(Nc1cccc(F)c1)Nc1nccnc1OCc1ccccc1`, with 111%; and `O=C(Nc1ncccc1OCc1ccc(Cl)cc1)Nc1cccc2ccccc12`, with 52%; and `O=C(Nc1cccc(F)c1)Nc1ncccc1OCc1ccccc1`, with 13%.
In the case of `O=C(Nc1cccc(F)c1)Nc1nccnc1OCc1cccc(F)c1`, the Activity is 98%.
On the same count and under the same terms, under `O=C(Nc1cccc(F)c1)Nc1ncccc1OCc1cccc(F)c1` stands 34%; under `O=C(Nc1ccc(Cl)c(Cl)c1)Nc1ncccc1OCc1ccc(Cl)cc1`, 47%; under `O=C(NCc1ccccc1)Nc1nccnc1OCc1cccc(F)c1`, 69%.
In the case of `O=C(Nc1ccc(Cl)c(Cl)c1)Nc1ncccc1OCc1cccc(Cl)c1`, the Activity was found to be 10%.

The subject of the next data set is HT-22. The data set is described as follows: Toxicity in mouse HT22 cells assessed as ATP production level at 5 uM after 7 hrs by luciferase based assay relative to control. The following applies: ht-22, 7 h. Format: cell-based. The method in brief:
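HT-22 cells (10,000/well, seeded the day before; DMEM, 10% FBS, 37 °C, 5% CO2) were exposed to compound (5 µM per footnote) without Aβ for 7 h at 37 °C. Cells were lysed in 1% Triton X-100/TBST, equal protein (BCA) was taken, and ATP was measured with a luciferase kit. Result is % ATP production relative to vehicle; mean of duplicates.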
`O=C(Nc1ccc(Cl)c(Cl)c1)Nc1ncccc1OCc1ccccc1Cl`: the Activity is 123%.
As to `O=C(Nc1cccc(F)c1)Nc1ncccc1OCc1cccc(Cl)c1`, the Activity turned out to be 99%.
For `O=C(Nc1ccccc1F)Nc1ncccc1OCc1cccc(Cl)c1`, the Activity was determined as 104%.
As to `O=C(Nc1cccc(F)c1)Nc1ncccc1OCc1ccccc1Cl`, the Activity is given as 106%.
Still for that read-out and setting: then `O=C(Nc1cccc(Cl)c1)Nc1ncccc1OCc1ccccc1Cl`, with 124%; and `O=C(Nc1ccccc1)Nc1ncccc1OCc1cccc(Cl)c1`, with 109%; and `NC(=O)CN1CCCC1=O` [PIRACETAM], with 88%.
On the same count and under the same terms, then `Cc1ccc(NC(=O)Nc2ncccc2OCc2cccc(Cl)c2)cc1`, with 108%.

System in another data set: not listed separately
Briefly: Cytotoxicity against mouse HT22 cells assessed as cell viability at 5 uM after 24 hrs by MTT assay relative to control. Format: cell-based, HT-22. The following applies: read-out: Activity. In short, it runs like this:
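HT-22 cells (5000/well) got compound at 5 µM for 24 h at 37 °C. MTT was added for 2 h, then solubilizer (10% Triton X-100 in isopropanol, 0.1 M HCl) for 1 h at room temperature. Absorbance was read at 570 nm, vehicle-subtracted, and expressed as % viability; mean of duplicates.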
Regarding `O=C(Nc1ccc(Cl)c(Cl)c1)Nc1ncccc1OCc1ccccc1Cl`, the viability at 24 h, 5 µM amounted to 60%.
Regarding `O=C(Nc1cccc(F)c1)Nc1ncccc1OCc1cccc(Cl)c1`, the viability at 24 h, 5 µM worked out at 91%.
Still for that read-out and setting: under `O=C(Nc1ccccc1F)Nc1ncccc1OCc1cccc(Cl)c1` stands 115%; under `O=C(Nc1cccc(F)c1)Nc1ncccc1OCc1ccccc1Cl`, 86%; under `O=C(Nc1cccc(Cl)c1)Nc1ncccc1OCc1ccccc1Cl`, 84%.
Same read-out and setting: then `O=C(Nc1ccccc1)Nc1ncccc1OCc1cccc(Cl)c1`, with 98%.
Same read-out and setting: then `Cc1ccc(NC(=O)Nc2ncccc2OCc2cccc(Cl)c2)cc1`, with 95%.

For the next data set, the species on record is Mus musculus. Briefly: Inhibition of amyloid beta (1 to 42)-induced mPTP opening in mouse HT22 cells assessed as protection against amyloid beta (1 to 42)-induced deterioration of ATP production by measuring ATP recovery at 5 uM preincubated for 10 mins followed by amyloid beta (1 to 42) addition and measured after 7 hrs relative to control. Format: cell-based. Also on record: scale not given: the % may be the effect or the level left.
Settings: not given
The method in brief:
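HT-22 cells (10,000/well, seeded the day before) got compound for 10 min at 37 °C, then Aβ1-42; per footnote, both were at 5 µM. After 7 h at 37 °C, cells were washed, lysed in 1% Triton X-100/TBST and protein-normalized by BCA. ATP was measured with a luciferase kit. Aβ-injured level was set to 0 and vehicle to 100% recovery; mean of duplicates.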
Turning to `O=C(Nc1cccc(F)c1)Nc1ncccc1OCc1cccc(Cl)c1`, the Activity stood at 69%.
For the compound `O=C(Nc1ccccc1F)Nc1ncccc1OCc1cccc(Cl)c1`, the Activity worked out at 43%.
Regarding `O=C(Nc1cccc(F)c1)Nc1ncccc1OCc1ccccc1Cl`, the Activity came out at 78%.
On the same count and under the same terms, under `O=C(Nc1cccc(Cl)c1)Nc1ncccc1OCc1ccccc1Cl` stands 91%; under `O=C(Nc1ccccc1)Nc1ncccc1OCc1cccc(Cl)c1`, 90%.
Turning to `NC(=O)CN1CCCC1=O` [PIRACETAM], the Activity is 127%.
For the compound `Cc1ccc(NC(=O)Nc2ncccc2OCc2cccc(Cl)c2)cc1`, the Activity worked out at 54%.

The species entered for another data set is Mus musculus. The data set is described as follows: Inhibition of amyloid beta (1 to 42)-induced mPTP opening in mouse HT22 cells assessed as neuroprotective activity against amyloid beta (1 to 42)-induced toxicity at 5 uM measured after 24 hrs by MTT assay relative to control. It is filed as cell-based.
Settings: not given
The method in brief: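 HT-22 cells (5000/well) were pretreated with compound for 10 min, then Aβ1-42 was added, both at 5 µM, for 24 h at 37 °C. Viability was read by MTT (2 h; acidic Triton/isopropanol solubilization; A570). Aβ-treated viability was set to 0 and vehicle to 100% protection; mean of duplicates.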
Consider `O=C(Nc1cccc(F)c1)Nc1ncccc1OCc1cccc(Cl)c1`, for which the percent protection against Aβ1-42 toxicity was determined as 38%.
The same measure, in the same setting: then `O=C(Nc1ccccc1F)Nc1ncccc1OCc1cccc(Cl)c1`, with 67%.
On the same count and under the same terms, under `O=C(Nc1cccc(F)c1)Nc1ncccc1OCc1ccccc1Cl` stands 14%; under `O=C(Nc1cccc(Cl)c1)Nc1ncccc1OCc1ccccc1Cl`, 21%; under `O=C(Nc1ccccc1)Nc1ncccc1OCc1cccc(Cl)c1`, 31%.
Consider `NC(=O)CN1CCCC1=O` [PIRACETAM], for which the percent protection against Aβ1-42 toxicity stood at 29%.
Still for that read-out and setting: under `Cc1ccc(NC(=O)Nc2ncccc2OCc2cccc(Cl)c2)cc1` stands 17%.
